Source: ChEMBL document CHEMBL4350970, “Rational Design of 5-(4-(Isopropylsulfonyl)phenyl)-3-(3-(4-((methylamino)methyl)phenyl)isoxazol-5-yl)pyrazin-2-amine (VX-970, M6620): Optimization of Intra- and Intermolecular Polar Interactions of a New Ataxia Telangiectasia Mutated and Rad3-Related (ATR) Kinase Inhibitor” (J Med Chem, 2019)
In brackets after ≈: the same amount, converted by molar mass. Activity calls are given as the source filed them. The rule behind the calls is not given here.

Legend:
[1] = molecular target: T1, Serine/threonine-protein kinase ATR (Homo sapiens, UniProt Q13535); test: Inhibition of ATR in human HCT116 cells assessed as reduction in histone H2AX phosphorylation by Hoechst staining-based immunofluorescence microscopic analysis; assay type: cell-based
Homo sapiens [2] = organism: Homo sapiens; test: Selectivity ratio of Ki for full-length ATM (unknown origin) to Ki for recombinant human full-length N-terminal Flag epitope-tagged ATR expressed in HEK293T cells; assay type: cell-based
Summary of the method: (§1)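 Ratio of Ki values from the radiometric [γ-33P]ATP phosphocellulose-capture assays with full-length kinases: ATM or DNA-PK Ki over ATR Ki.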

[3] = molecular target: DNA-dependent protein kinase catalytic subunit (Homo sapiens, UniProt P78527); test: Inhibition of purified recombinant human full-length DNA-PK using EPPLSQEAFADLWKKK peptide as substrate measured after 2 hrs in presence of [gamma-33P] ATP by microbeta liquid scintillation counting analysis
Summary of the method: (§2)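 Radiometric phosphate incorporation assay with full-length kinase (ATR and ATM made in-house; DNA-PK purchased) premixed with buffer and target peptide. Compound added in DMSO over a range of concentrations, final DMSO 7%. Started with [γ-33P]ATP at 25 °C. Stopped with phosphoric acid (final 100 mM) and ATP (final […]), captured on phosphocellulose, washed with 100 mM phosphoric acid, then scintillation counted. Dose-response fitting.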

[4] = molecular target: T1, Serine/threonine-protein kinase ATR; test: Inhibition of recombinant human full-length N-terminal Flag epitope-tagged ATR expressed in HEK293T cells using ASELPASQPQPFSAKKK peptide as substrate measured after 24 hrs in presence of [gamma-33P] ATP by microbeta liquid scintillation counting analysis; summary of the method: as §2
[5] = molecular target: Serine-protein kinase ATM (Homo sapiens, UniProt Q13315); test: Inhibition of full-length ATM (unknown origin) using DPSVEPPLSQETFSDKKK peptide as substrate measured after 24 hrs in presence of [gamma-33P] ATP by microbeta liquid scintillation counting analysis; summary of the method: as §2
Homo sapiens [6] = organism: Homo sapiens; test: Selectivity ratio of Ki for purified recombinant human full-length DNA-PK to Ki for recombinant human full-length N-terminal Flag epitope-tagged ATR expressed in HEK293T cells; summary of the method: as §1
HCT-116 [7] = test: Potentiation of cisplatin-induced antiproliferative activity against human HCT116 cells assessed as reduction in cell viability at 500 nM measured after 96 hrs by MTS assay; assay type: functional, cell-based
Summary of the method: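 HCT116 cells from ATCC, exponentially growing, plated and left to adhere overnight. Compound and cisplatin added at the indicated concentrations, then incubated 96 h. MTS reagent added and absorbance read at 490 nm after 1 h. Synergy and antagonism assessed with Macsynergy analysis.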

[8] = Aqueous solubility of the compound in PBS incubated overnight by UPLC-MS analysis; assay type: physicochemical
Summary of the method: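 Compounds dissolved in DMSO (standard) or in DPBS (10 mM phosphate, 140 mM NaCl) to at most 200 µM. PBS samples sealed, shaken overnight at room temperature, then centrifuged 45 min at 4000 rpm, 22 °C. UV AUC from UPLC-MS compared with the DMSO standard: solubility = AUC(PBS)/AUC(standard) × [standard].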

[9] = molecular target: Receptor-type tyrosine-protein kinase FLT3 (Homo sapiens, UniProt P36888); test: Inhibition of human Flt3
[10] = molecular target: Receptor-type tyrosine-protein kinase FLT3 (Homo sapiens, UniProt P36888, D835Y); test: ATP competitive inhibition of human Flt3 D835Y mutant
[11] = molecular target: Cytochrome P450 2D6, Homo sapiens (UniProt P10635); test: Inhibition of CYP2D6 (unknown origin)
[12] = Dissociation constant, pKa of compound; assay type: physicochemical
[13] = molecular target: Tyrosine-protein kinase JAK2 (Homo sapiens, UniProt O60674); test: Inhibition of human JAK2
[14] = molecular target: Mitogen-activated protein kinase kinase kinase 9 (Homo sapiens, UniProt P80192); test: ATP competitive inhibition of human MLK1
HCT-116 [15] = test: Potentiation of cisplatin-induced antiproliferative activity against human HCT116 cells assessed as reduction in cell viability at < 50 nM measured after 96 hrs by MTS assay; assay type: functional, cell-based
Summary of the method: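 HCT116 cells plated and left to adhere overnight. Compound and cisplatin added the next day at set concentrations, then incubated 96 h. MTS reagent added; absorbance at 490 nm read after 1 h. Synergy and antagonism assessed by MacSynergy analysis.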

[16] = Volume of distribution at steady state in Sprague-Dawley rat at 10 mg/kg administered as iv infusion for 3 hrs; assay type: ADME, organism-based; settings: in vivo, read-out: Vdss
Summary of the method: (§3)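 Male Sprague-Dawley rats (about 200-350 g), catheterized in jugular and femoral veins under isoflurane; n=3. IV infusion at 3.33 mg/kg/h for 3 h (nominal 10 mg/kg, as free base) in 5% Captisol:2.5% mannitol in water. Jugular blood drawn at 0-51 h, centrifuged 3,000 G, 10 min, 4 °C; plasma collected.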

[17] = molecular target: Tyrosine-protein kinase SYK (Homo sapiens, UniProt P43405); test: Inhibition of human SYK
[18] = molecular target: Dual specificity tyrosine-phosphorylation-regulated kinase 2 (Homo sapiens, UniProt Q92630); test: ATP competitive inhibition of human DYRK2
[19] = molecular target: Tyrosine-protein kinase ABL1 (Homo sapiens, UniProt P00519, T315I); test: ATP competitive inhibition of human ABL T315I mutant
[20] = molecular target: Voltage-gated inwardly rectifying potassium channel KCNH2 (Homo sapiens, UniProt Q12809); test: Inhibition of human ERG
[21] = molecular target: Vascular endothelial growth factor receptor 3 (Homo sapiens, UniProt P35916); test: ATP competitive inhibition of human Flt4
[22] = molecular target: Glycogen synthase kinase-3 beta (Homo sapiens, UniProt P49841); test: Inhibition of human GSK3beta
Cytochrome P450 2C9 = Cytochrome P450 2C9 (Homo sapiens, UniProt P11712); test: Inhibition of CYP2C9 (unknown origin); assay type: ADME
[23] = Half life in Sprague-Dawley rat at 10 mg/kg administered as iv infusion for 3 hrs; assay type: ADME, organism-based; settings: in vivo; summary of the method: as §3
[24] = Permeability across apical to basolateral side in human Caco2 cells; assay type: ADME, cell-based; settings: Caco-2, read-out: permeability
[25] = molecular target: Mast/stem cell growth factor receptor Kit (Homo sapiens, UniProt P10721, D816H); test: ATP competitive inhibition of human c-Kit D816H mutant
[26] = molecular target: Tyrosine-protein kinase Mer (Homo sapiens, UniProt Q12866); test: ATP competitive inhibition of human Mer
[27] = molecular target: Glycogen synthase kinase-3 alpha (Homo sapiens, UniProt P49840); test: ATP competitive inhibition of human GSK3alpha

Sequence of DNA-dependent protein kinase catalytic subunit (P78527 whole entry): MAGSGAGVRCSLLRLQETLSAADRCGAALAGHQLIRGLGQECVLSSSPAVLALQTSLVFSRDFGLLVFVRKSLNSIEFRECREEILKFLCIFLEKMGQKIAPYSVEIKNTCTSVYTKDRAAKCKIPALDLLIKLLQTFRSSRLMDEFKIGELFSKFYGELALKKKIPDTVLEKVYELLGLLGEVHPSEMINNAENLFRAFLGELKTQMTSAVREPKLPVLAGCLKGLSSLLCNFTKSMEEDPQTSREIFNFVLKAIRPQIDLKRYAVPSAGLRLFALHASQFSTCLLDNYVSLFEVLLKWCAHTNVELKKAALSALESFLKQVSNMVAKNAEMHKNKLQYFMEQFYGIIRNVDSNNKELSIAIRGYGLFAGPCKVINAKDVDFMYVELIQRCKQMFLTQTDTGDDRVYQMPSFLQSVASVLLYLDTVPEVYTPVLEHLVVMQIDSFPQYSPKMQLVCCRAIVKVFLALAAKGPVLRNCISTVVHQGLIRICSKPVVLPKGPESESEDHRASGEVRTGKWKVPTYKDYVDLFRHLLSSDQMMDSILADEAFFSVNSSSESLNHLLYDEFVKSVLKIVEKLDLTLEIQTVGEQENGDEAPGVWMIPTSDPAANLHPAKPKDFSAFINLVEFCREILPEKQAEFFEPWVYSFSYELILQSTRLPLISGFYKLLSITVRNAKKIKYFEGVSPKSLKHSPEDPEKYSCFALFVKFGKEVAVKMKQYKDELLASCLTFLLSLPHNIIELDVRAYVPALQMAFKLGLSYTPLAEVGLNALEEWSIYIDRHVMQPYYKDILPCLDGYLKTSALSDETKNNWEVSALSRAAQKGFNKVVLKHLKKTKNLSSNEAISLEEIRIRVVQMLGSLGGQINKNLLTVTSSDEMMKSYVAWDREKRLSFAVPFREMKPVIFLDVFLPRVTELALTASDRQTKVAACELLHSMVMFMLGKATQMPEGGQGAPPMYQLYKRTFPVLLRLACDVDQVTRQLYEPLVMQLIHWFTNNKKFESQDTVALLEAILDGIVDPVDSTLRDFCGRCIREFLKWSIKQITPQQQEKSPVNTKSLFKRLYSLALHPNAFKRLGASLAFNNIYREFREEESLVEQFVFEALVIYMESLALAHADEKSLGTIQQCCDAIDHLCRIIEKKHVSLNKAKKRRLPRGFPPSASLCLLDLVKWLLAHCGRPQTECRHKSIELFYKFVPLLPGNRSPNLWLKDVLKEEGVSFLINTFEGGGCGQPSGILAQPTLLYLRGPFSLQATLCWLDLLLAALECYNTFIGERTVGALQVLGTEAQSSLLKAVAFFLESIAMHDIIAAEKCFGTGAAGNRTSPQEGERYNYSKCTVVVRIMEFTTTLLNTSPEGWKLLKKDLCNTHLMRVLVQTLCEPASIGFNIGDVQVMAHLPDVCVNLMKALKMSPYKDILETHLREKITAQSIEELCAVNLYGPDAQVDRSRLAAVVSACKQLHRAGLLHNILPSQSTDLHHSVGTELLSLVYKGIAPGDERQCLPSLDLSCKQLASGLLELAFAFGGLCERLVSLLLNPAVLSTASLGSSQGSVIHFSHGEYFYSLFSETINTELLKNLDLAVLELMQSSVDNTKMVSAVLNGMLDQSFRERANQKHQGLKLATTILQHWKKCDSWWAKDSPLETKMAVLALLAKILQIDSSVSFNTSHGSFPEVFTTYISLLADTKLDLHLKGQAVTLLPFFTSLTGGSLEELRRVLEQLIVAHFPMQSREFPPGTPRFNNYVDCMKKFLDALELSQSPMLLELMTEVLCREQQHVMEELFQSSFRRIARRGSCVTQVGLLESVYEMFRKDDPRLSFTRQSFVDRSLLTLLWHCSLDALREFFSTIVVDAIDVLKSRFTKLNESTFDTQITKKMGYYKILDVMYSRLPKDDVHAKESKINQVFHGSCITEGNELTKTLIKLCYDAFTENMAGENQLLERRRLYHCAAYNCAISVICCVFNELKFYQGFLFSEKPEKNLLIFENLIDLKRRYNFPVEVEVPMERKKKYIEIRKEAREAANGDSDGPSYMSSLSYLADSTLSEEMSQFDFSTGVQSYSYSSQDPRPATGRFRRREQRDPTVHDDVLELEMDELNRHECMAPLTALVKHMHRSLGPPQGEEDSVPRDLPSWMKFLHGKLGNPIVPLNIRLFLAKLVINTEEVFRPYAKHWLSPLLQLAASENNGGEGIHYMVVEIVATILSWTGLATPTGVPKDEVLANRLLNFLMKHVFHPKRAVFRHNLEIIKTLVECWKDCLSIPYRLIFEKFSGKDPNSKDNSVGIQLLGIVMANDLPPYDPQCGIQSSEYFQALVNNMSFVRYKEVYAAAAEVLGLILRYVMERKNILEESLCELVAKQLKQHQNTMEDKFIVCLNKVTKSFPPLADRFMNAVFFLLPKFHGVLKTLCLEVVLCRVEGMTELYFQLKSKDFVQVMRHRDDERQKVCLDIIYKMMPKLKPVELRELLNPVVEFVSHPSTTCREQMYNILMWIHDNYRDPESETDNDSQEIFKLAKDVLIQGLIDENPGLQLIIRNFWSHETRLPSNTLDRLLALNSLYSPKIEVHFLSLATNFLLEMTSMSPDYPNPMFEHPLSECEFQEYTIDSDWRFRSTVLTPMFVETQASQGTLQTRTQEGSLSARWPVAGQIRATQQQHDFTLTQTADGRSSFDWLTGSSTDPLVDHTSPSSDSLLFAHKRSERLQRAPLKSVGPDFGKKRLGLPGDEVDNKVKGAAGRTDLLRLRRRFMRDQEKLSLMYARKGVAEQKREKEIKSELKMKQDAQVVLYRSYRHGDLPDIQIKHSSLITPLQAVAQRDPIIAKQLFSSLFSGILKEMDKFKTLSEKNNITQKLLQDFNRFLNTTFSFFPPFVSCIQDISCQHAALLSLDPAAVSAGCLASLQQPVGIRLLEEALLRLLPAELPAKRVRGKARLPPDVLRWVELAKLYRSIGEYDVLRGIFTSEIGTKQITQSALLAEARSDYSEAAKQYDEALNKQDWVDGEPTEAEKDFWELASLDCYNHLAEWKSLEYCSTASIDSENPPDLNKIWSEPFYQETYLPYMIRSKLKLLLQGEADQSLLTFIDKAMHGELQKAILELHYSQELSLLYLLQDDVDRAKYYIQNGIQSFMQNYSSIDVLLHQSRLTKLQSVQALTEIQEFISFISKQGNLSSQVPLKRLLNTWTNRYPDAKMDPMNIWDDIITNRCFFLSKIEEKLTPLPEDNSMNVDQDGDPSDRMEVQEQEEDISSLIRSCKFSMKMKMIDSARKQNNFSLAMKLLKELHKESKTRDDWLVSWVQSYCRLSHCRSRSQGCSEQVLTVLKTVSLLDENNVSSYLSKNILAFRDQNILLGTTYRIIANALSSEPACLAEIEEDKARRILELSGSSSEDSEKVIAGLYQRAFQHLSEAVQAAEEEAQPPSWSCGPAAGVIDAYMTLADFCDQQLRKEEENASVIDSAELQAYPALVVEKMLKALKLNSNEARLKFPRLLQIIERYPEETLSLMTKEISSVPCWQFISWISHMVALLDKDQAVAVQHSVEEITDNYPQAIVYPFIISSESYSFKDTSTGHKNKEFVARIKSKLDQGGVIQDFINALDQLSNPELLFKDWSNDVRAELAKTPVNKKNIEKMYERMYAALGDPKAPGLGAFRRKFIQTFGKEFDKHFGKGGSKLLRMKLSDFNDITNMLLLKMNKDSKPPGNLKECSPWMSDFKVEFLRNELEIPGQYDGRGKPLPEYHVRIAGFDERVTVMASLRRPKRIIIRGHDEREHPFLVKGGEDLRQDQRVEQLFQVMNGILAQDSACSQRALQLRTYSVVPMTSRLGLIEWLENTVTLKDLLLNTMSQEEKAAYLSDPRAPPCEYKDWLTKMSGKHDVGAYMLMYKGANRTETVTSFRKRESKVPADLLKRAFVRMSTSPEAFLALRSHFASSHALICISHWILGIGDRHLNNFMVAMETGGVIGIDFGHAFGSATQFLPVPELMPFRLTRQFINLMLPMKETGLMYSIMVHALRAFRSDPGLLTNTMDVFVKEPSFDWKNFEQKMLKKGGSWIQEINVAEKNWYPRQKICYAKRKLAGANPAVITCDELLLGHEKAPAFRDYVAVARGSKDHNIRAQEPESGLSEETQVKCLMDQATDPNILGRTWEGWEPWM
Sequence of Glycogen synthase kinase-3 beta (P49841 whole entry): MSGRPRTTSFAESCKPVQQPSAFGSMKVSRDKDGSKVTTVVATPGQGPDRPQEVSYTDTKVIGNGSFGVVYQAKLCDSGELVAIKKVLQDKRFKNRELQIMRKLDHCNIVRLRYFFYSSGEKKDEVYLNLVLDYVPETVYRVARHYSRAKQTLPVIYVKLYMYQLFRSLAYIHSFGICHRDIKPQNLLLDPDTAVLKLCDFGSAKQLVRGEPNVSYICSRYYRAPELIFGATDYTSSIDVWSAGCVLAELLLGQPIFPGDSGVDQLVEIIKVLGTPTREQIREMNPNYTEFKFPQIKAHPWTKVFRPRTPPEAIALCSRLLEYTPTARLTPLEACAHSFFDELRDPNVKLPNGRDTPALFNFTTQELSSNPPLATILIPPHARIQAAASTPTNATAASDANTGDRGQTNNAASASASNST
Sequence of Cytochrome P450 2C9 (P11712 whole entry, the tested form may be a part): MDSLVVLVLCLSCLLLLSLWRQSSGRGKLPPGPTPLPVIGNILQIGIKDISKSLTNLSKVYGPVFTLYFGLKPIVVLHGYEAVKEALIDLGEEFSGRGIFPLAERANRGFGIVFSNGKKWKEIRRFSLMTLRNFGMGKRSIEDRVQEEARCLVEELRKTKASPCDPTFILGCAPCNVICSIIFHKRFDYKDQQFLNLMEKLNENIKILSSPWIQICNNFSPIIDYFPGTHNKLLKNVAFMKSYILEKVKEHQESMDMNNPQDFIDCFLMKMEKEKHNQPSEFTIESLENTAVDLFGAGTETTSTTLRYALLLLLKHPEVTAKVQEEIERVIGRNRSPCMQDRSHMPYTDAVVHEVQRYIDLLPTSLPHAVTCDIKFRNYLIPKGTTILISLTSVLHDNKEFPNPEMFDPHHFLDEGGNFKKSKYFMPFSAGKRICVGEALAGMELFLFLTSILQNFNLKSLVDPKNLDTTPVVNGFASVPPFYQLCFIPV

SMILES | IC50 [1] [µM] | Ki [3] [µM] | Ki [4] [µM] | Ki [5] [µM] | solubility [8] [µM] | further results
CC(C)S(=O)(=O)c1ccc(-c2cnc(N)c(-c3nnc(-c4ccccc4)s3)n2)cc1 | 1.7 | > 4 | 0.001 | > 4 | – | Ratio Ki (Homo sapiens [2]): > 1000; Ratio Ki (Homo sapiens [6]): > 1000
CC(C)S(=O)(=O)c1ccc(-c2cnc(N)c(-c3noc(-c4ccccc4)n3)n2)cc1 | 2.3 | 4 | 0.005 | 0.4 | – | –
CS(=O)(=O)c1ccc(-c2cnc(N)c(C(=O)Nc3ccccc3)n2)cc1 | – | – | – | – | – | Activity (HCT-116 [7]): Active
CC(C)S(=O)(=O)c1ccc(-c2cnc(N)c(-c3cnc(-c4ccccc4)o3)n2)cc1 | – | > 4 | 0.021 | > 10 | – | –
CC(C)S(=O)(=O)c1ccc(-c2cnc(N)c(C(=O)Nc3ccccc3)n2)cc1 | 1.03 | 2.8 | 0.004 | 4 | – | –
CC(C)S(=O)(=O)c1ccc(-c2cnc(N)c(-c3cn(-c4ccccc4)nn3)n2)cc1 | > 2.5 | > 4 | – | 1.3 | – | –
CNCc1ccc(-c2cc(-c3nc(-c4ccc(S(=O)(=O)C(C)C)cc4)cnc3N)on2)c(Cl)c1 | 0.21 | 2.61 | 0.00075 | 0.093 | 4.4 (≈ 2.19 µg/mL) | –
CNCc1ccc(-c2cc(-c3nc(-c4ccc(S(=O)(=O)C(C)C)cc4)cnc3N)on2)cc1 [BERZOSERTIB] | – | > 4 | – | 0.044 | 52 (≈ 24.1 µg/mL) | Ki [9]: 0.13 µM; Ki [10]: 0.018 µM; IC50 [11]: > 30 µM; pKa [12]: 8.2; Ki [13]: 0.15 µM; Ki [14]: 0.015 µM; Activity (HCT-116 [15]): Active; Vd [16]: 21 L/kg; Ki [17]: 0.19 µM; Ki [18]: 0.026 µM; Ki [19]: 0.059 µM; IC50 [20]: 3 µM; Ki [21]: 0.008 µM; Ki [22]: 0.14 µM; IC50 (Cytochrome P450 2C9): > 30 µM; half-life [23]: 11.6 h; Papp A→B [24]: 7.2 ×10⁻⁶ cm/s; Ki [25]: 0.039 µM; Ki [26]: 0.03 µM; Ki [27]: 0.033 µM
CNCc1ccc(-c2cc(-c3nc(-c4ccc(S(=O)(=O)C(C)C)cc4)cnc3N)on2)cc1Cl | 0.13 | > 4 | 0.0024 | 0.19 | 1.36 (≈ 0.677 µg/mL) | –
CC(C)S(=O)(=O)c1ccc(-c2cnc(N)c(-c3cc(-c4ccccc4)on3)n2)cc1 | 0.8 | > 4 | 0.002 | 1.3 | – | Ki [22]: 0.53 µM
CC(C)S(=O)(=O)c1ccc(-c2cnc(N)c(-c3cc(-c4ccc(CN)cc4)no3)n2)cc1 | > 25 | > 4 | 0.00027 | 0.115 | 12.5 (≈ 5.62 µg/mL) | –
CCNCc1ccc(-c2cc(-c3nc(-c4ccc(S(=O)(=O)C(C)C)cc4)cnc3N)on2)cc1 | 0.076 | 3.35 | 0.00021 | 0.047 | 72 (≈ 34.4 µg/mL) | –
CC(C)S(=O)(=O)c1ccc(-c2cnc(N)c(-c3nnc(-c4ccccc4)o3)n2)cc1 | 0.41 | 8.9 | 0.001 | > 10 | – | Ratio Ki (Homo sapiens [2]): > 1000; Ki [22]: 0.022 µM; Ratio Ki (Homo sapiens [6]): > 1000
CC(C)S(=O)(=O)c1ccc(-c2cnc(N)c(-c3ncc(-c4ccccc4)o3)n2)cc1 | > 2.5 | > 4 | – | > 10 | – | –
CC(C)S(=O)(=O)c1ccc(-c2cnc(N)c(-c3cc(-c4ccc(CNC5CCOCC5)cc4)no3)n2)cc1 | – | > 4 | – | 0.189 | 0.8 (≈ 0.427 µg/mL) | pKa [12]: 9.7
CC(C)S(=O)(=O)c1ccc(-c2cnc(N)c(-c3cc(-c4ccc([C@H](C)N)cc4)no3)n2)cc1 | 0.3 | 0.785 | 0.00124 | 0.082 | 27.9 (≈ 12.9 µg/mL) | –
CC(C)S(=O)(=O)c1ccc(-c2cnc(N)c(C3CC(c4ccccc4)=NO3)n2)cc1 (racemic) | > 2.5 | > 4 | – | > 4 | – | –
CC(C)S(=O)(=O)c1ccc(-c2cnc(N)c(-c3cc(-c4ccc([C@@H](C)N)cc4)no3)n2)cc1 | 0.13 | 1.7 | 0.00053 | 0.105 | 45.1 (≈ 20.9 µg/mL) | –
CC(C)S(=O)(=O)c1ccc(-c2cnc(N)c(-c3cc(-c4ccccc4)no3)n2)cc1 | 1.1 | > 4 | 0.001 to 0.0013 | 1.4 | < 0.3 | Ratio Ki (Homo sapiens [2]): > 1000; Ki [22]: 0.65 µM; Ratio Ki (Homo sapiens [6]): > 1000
CC(C)S(=O)(=O)c1ccc(-c2cnc(N)c(-c3nc(-c4ccccc4)no3)n2)cc1 | > 2.5 | > 1.6 | 0.026 | 1.35 | – | –
